According to ChEMBL document CHEMBL4184225, “Discovery of selective 2,4-diaminoquinazoline toll-like receptor 7 (TLR 7) agonists” (Bioorg Med Chem Lett, 2018):

Species: Homo sapiens
Experiment: Selectivity index, ratio of MEC for agonist activity at human TLR8 expressed in HEK293 cells to MEC for agonist activity at human TLR7 expressed in HEK293 cells as
Type: cell-based
Procedure, shortened: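 Ratio of TLR8 to TLR7 LEC from HEK293 NFκB-luciferase reporter assays. Cells were transiently transfected with TLR7 or TLR8 construct plus NFκB-luc and treated with compound for 6 h at 37°C. LEC is the lowest concentration with signal at least two-fold above the assay SD, from quadruplicate dose-response curves.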

CCCCOc1nc(N)c2c(n1)N(Cc1cccc(CN3CCCC3)c1)CC(=O)N2
Ratio: 30
